What is called inhibition is the share of the control response that was lost under treatment.

From ChEMBL document CHEMBL4765301, “Discovery of novel TNNI3K inhibitor suppresses pyroptosis and apoptosis in murine myocardial infarction injury” (Eur J Med Chem, 2020) come the findings set out here.

Activity calls are given as the source filed them. The rule behind the calls is not given here.

The test system of assay [1] is H9c2. As to the kind of experiment: Inhibition of OGD-induced apoptosis in rat H9c2 cells assessed as reduction in NLRP3 level at 0.5 to 1 uM by Western blot analysis. The following applies: dose 0.5-1 µM. It counts as functional, cell-based. In a few lines:
(§1)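 H9c2 cells under OGD were treated with saline or 0.5 or 1.0 µM inhibitor. Cells were trypsinised, washed in cold PBS, lysed in RIPA with sonication and centrifuged 30 min. Total protein was quantified and separated by SDS-PAGE, then transferred to PVDF. Blots were probed with primary and secondary antibodies and detected by ECL.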
(In western blotting, separated proteins are transferred to a membrane and probed.)

Assay [2] relates to H9c2. As to the kind of experiment: Effect on TNNI3K expression in rat H9c2 cells at 0.5 to 1 uM by Western blot analysis. It counts as functional, cell-based. The following applies: dose 0.5-1 µM. In a few lines:
as §1

Assay [3] concerns Mus musculus. As to the kind of experiment: In vivo inhibition of TNNI3K in C57BL/6 mouse assessed as reduction in GSDMD at 25 mg/kg, ip administered for 28 days and measured on day 28 by immunohistochemical staining based fluorescence microscopy. The assay is classed as functional, organism-based. The following applies: time 28.0 day. The procedure, abridged:
(§2)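 Male C57BL/6 mice (5-6 weeks) with LAD-ligation MI; sham, saline or 25 mg/kg ip every two days, n=4, 28 days. Heart sections given EDTA (pH 8.0) or citrate (pH 6.0) microwave antigen retrieval, then primary antibody 30-40 min at 37°C. Detection by HRP polymer secondary with DAB (IHC) or fluorescent secondary (IF). Positive cells were quantified.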

For assay [4], the system named is H9c2. As to the kind of experiment: Cytoprotective activity against OGD-induced cell death in rat H9c2 cells assessed as cell viability incubated for 24 hrs by LDH release assay. To be noted: dose 0.5-1 µM. It counts as functional, cell-based. The procedure, abridged:
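OGD-exposed H9c2 cells were treated with 0.5 or 1.0 µM inhibitor for 24 h. LDH released into the culture medium was measured with a commercial LDH cytotoxicity kit.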

Assay [5] relates to H9c2. As to the kind of experiment: Inhibition of OGD-induced apoptosis in rat H9c2 cells assessed as reduction in caspase1 level at 0.5 to 1 uM by immunofluorescence staining based fluorescence microscopy. The following applies: dose 0.5-1 µM. The assay is classed as functional, cell-based. The procedure, abridged: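 In OGD-exposed H9c2 cells treated with 0.5 or 1.0 µM inhibitor, intracellular distribution and co-localisation of caspase-1 and NLRP3 were assessed by immunofluorescence microscopy.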

Assay [6] deals with H9c2. As to the kind of experiment: Inhibition of OGD-induced apoptosis in rat H9c2 cells assessed as early apoptotic cells at 0.5 uM incubated for 24 hrs by annexinV-FITC and PI staining based flow cytometry analysis (reference value: 3.53 %). It counts as functional.
Assay [7] has as its system H9c2. As to the kind of experiment: Inhibition of OGD-induced apoptosis in rat H9c2 cells assessed as early apoptotic cells at 1 uM incubated for 24 hrs by annexinV-FITC and PI staining based flow cytometry analysis (reference value: 3.53 %). The assay is classed as functional. On the technique in general: Flow cytometry measures light scatter and fluorescence of single cells or particles in a stream.

Assay [8] deals with Mus musculus. As to the kind of experiment: In vivo inhibition of TNNI3K in C57BL/6 mouse assessed as p38 phosphorylation at 25 mg/kg, ip administered for 28 days and measured on day 28 by immunohistochemical staining based fluorescence microscopy. To be noted: time 28.0 day. It counts as functional, organism-based. The procedure, abridged:
as §2

The subject of assay [9] is H9c2. As to the kind of experiment: Inhibition of OGD-induced apoptosis in rat H9c2 cells assessed as viable cells at 0.5 uM incubated for 24 hrs by annexinV-FITC and PI staining based flow cytometry analysis (reference value: 85 %). It counts as functional.
The test system of assay [10] is Mus musculus. As to the kind of experiment: Cardioprotective activity in C57BL/6 mouse model of myocardial infarction assessed as reduction in scar tissue at 25 mg/kg, ip administered for 28 days and measured on day 28 by masson staining based fluorescence microscopy. It counts as functional, organism-based. The following applies: time 28.0 day. The procedure, abridged:
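MI made in male C57BL/6 mice (5-6 weeks) by permanent LAD ligation under ip ketamine (100mg/kg)/xylazine (10mg/kg), ventilated. Groups: sham, saline (NS), inhibitor 25 mg/kg ip every two days, n=4. Hearts examined after 28 days; TTC, Masson's trichrome and H&E staining of sections for infarct, collagen/scar, LV inflammatory cells and dilatation.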

In assay [11] the target is Epidermal growth factor receptor (Homo sapiens) (UniProt P00533). As to the kind of experiment: Inhibition of recombinant human EGFR (696 to end residues) assessed as residual activity at 1 uM using poly(Glu, Tyr) 4:1 as substrate incubated for 40 mins by [gamma-33P]-ATP scintillation counting based radiometry assay relative to control.
In assay [12] the test system is H9c2. As to the kind of experiment: Inhibition of OGD-induced apoptosis in rat H9c2 cells assessed as reduction in GSDMD level at 0.5 to 1 uM by Western blot analysis. The assay is classed as functional, cell-based. To be noted: dose 0.5-1 µM. In a few lines:
as §1

Assay [13] concerns H9c2. As to the kind of experiment: Inhibition of OGD-induced apoptosis in rat H9c2 cells assessed as reduction in cytochromeC level by Western blot analysis. It counts as functional, cell-based. To be noted: dose 0.5-1 µM. In a few lines: as §1
Assay [14] has as its system H9c2. As to the kind of experiment: Inhibition of OGD-induced apoptosis in rat H9c2 cells assessed as reduction in GSDMD activation at 0.5 to 1 uM by Western blot analysis. It counts as functional, cell-based. The following applies: dose 0.5-1 µM. The procedure, abridged:
as §1

Assay [15] deals with T1, Serine/threonine-protein kinase TNNI3K (Homo sapiens) (UniProt Q59H18).
T1 sequence (whole entry): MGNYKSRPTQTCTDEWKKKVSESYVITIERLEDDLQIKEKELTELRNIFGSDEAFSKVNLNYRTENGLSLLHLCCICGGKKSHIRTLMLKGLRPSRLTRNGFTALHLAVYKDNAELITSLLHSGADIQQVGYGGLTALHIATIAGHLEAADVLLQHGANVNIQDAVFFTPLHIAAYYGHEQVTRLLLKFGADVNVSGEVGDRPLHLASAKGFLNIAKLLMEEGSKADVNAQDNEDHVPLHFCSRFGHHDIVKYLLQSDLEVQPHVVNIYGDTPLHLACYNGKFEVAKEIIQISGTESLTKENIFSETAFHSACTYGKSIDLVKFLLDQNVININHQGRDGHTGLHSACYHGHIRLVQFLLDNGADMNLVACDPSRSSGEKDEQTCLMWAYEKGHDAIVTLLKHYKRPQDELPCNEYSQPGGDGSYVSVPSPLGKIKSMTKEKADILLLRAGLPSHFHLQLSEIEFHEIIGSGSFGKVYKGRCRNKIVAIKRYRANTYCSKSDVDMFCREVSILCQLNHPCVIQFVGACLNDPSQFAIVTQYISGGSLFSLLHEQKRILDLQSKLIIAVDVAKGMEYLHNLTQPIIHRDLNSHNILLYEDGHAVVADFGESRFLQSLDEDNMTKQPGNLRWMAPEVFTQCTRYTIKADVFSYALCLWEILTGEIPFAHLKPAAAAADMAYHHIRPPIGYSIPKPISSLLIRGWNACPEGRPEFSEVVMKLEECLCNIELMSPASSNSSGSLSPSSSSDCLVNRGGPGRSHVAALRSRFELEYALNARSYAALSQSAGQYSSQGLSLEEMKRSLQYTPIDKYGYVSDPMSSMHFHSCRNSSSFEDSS
As to the kind of experiment: Inhibition of TNNI3K (unknown origin) assessed as residual activity at 1 uM using biotinylated CTnI as substrate by HTRF analysis relative to control. In a few lines:
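TNNI3K was assayed by HTRF using a GST-tagged TNNI3K kinase domain and a biotinylated cardiac troponin I substrate peptide, followed by the two HTRF detection reagents. Compounds were screened at 1.0 µM, then IC50s were determined.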

Assay [16] deals with H9c2. As to the kind of experiment: Inhibition of OGD-induced apoptosis in rat H9c2 cells assessed as necrotic cells at 0.5 uM incubated for 24 hrs by annexinV-FITC and PI staining based flow cytometry analysis (reference value: 2.45 %). The assay is classed as functional.

Sequence of Epidermal growth factor receptor (Homo sapiens) (P00533 whole entry): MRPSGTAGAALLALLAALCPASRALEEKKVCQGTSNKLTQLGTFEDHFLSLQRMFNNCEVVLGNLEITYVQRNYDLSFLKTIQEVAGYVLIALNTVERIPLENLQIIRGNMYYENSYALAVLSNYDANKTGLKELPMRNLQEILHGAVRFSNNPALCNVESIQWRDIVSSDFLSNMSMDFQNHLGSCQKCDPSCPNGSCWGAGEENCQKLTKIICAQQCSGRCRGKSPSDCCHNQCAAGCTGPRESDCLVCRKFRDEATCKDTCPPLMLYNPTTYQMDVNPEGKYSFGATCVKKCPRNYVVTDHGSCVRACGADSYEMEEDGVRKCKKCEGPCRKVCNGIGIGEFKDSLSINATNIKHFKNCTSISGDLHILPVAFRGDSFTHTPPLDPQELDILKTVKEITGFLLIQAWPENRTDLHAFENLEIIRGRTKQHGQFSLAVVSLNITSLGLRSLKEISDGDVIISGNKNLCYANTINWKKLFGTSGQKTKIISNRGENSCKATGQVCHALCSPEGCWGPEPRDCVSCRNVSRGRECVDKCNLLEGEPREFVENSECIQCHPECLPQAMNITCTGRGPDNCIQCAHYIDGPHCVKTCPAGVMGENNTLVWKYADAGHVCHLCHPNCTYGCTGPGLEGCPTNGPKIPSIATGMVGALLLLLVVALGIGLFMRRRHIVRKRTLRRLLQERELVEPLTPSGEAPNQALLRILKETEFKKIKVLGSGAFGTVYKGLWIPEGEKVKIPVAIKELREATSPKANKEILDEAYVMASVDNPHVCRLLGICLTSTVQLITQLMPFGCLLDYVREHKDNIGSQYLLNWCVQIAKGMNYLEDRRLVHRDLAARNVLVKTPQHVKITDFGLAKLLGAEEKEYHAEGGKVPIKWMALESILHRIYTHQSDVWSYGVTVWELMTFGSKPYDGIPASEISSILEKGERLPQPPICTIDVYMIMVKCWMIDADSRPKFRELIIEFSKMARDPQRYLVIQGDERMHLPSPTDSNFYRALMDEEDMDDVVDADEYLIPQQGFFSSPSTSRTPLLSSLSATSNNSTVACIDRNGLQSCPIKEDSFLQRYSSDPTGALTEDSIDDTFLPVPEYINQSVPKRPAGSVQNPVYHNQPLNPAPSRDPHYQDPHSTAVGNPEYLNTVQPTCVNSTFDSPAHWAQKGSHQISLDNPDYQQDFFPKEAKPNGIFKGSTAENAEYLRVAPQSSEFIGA

Consider `CN(C)CCCN1CCc2c(sc3ncnc(Nc4ccc(N(C)C)c(NC(=O)c5ccco5)c4)c23)C1`, for which the inhibition result in assay [1], in [3], in assay [5], in assay [8] and in assay [14] was “Active” each time. Also, the inhibition entry in [2] and in [12] was “inactive” throughout. The Activity result in assay [4] was “Dose-dependent effect”; in assay [11], 81%; in assay [15], 28%. In addition, the inhibition at 0.5 µM is 3.59% in [6], 87% in assay [9] and 2.24% in assay [16]. The inhibition at 1 µM in assay [7] was found to be 3.17%. For the same compound, in assay [10], the outcome was Active. Further, the inhibition entry in assay [13] was “Dose-dependent effect”.
